For series [1], the target named is T1, Angiotensin II receptor (Rattus norvegicus, UniProt P29089+P25095+P35351).
T1 sequence (P29089 whole entry): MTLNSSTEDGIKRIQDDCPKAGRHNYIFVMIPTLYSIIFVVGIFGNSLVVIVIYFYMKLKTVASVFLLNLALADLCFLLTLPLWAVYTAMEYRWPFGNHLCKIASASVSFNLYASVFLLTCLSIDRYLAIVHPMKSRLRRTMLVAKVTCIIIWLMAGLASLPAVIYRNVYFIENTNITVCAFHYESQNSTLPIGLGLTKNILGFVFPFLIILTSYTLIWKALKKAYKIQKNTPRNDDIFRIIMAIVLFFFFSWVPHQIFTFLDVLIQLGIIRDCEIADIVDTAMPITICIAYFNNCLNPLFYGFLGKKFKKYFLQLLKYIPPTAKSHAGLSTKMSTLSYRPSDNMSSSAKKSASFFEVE
T1 sequence (P25095 whole entry): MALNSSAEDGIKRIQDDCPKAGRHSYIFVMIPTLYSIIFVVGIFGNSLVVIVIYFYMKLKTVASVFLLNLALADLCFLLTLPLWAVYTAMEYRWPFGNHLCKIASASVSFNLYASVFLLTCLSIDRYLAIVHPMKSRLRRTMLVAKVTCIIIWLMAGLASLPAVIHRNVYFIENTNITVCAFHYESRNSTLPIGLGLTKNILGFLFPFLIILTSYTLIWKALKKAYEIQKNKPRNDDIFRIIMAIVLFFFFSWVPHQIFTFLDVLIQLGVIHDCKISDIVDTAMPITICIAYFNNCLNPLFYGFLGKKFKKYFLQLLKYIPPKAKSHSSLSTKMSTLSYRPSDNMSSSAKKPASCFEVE
T1 sequence (P35351 whole entry): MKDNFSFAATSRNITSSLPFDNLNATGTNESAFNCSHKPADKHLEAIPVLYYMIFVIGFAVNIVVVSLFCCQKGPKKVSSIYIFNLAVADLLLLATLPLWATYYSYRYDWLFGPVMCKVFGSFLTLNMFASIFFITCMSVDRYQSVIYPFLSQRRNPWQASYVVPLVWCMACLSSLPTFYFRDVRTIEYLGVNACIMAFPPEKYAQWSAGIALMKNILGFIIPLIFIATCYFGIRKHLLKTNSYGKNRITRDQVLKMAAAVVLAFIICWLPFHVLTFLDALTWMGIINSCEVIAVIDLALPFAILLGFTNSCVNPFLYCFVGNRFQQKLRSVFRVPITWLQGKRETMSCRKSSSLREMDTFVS
As to the kind of experiment: Inhibitory concentration that gave 50 percent displacement of specific binding of [3H]AII (2 nM) to Angiotensin II receptor. It counts as protein assay. In outline:
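Rat adrenal cortical microsomes from male Sprague–Dawley rats, resuspended in 50 mM Tris pH 7.2, 5 mM MgCl2, 0.25% BSA. Membranes (0.02–0.03 mg protein) incubated with [3H]AII 2 nM plus varying inhibitor concentrations, 60 min at 25 °C with shaking. Glass-fiber filtration, scintillation counting, duplicates. Nonspecific binding defined with 1 μM unlabeled AII. IC50 taken from linear portion of displacement curve.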

The nature of series [2]: Dissociation constant (pKa). The class given is physicochemical.

Molecules are shown by their SMILES.

Take `C1CCC(NC2CCCCC2)CC1.CCCCc1nc(Cl)c(CC(=O)OC)n1Cc1ccc(NC(=O)c2c(Cl)ccc(Cl)c2C(=O)O)cc1`: in series [1], the 50% inhibitory concentration (IC50) (as a rule, the concentration that gives 50% inhibition) was found to be 0.018 µM.
Same read-out and setting: the value for `CCCCc1nc(Cl)c(CC(=O)OC)n1Cc1ccc(NC(=O)c2ccc(NS(=O)(=O)C(F)(F)F)cc2)cc1` was 84 µM; that for `CCCCc1nc(Cl)c(CC(=O)O)n1Cc1ccccc1C(=O)O` was 38 µM; that for `CCCCc1nc(Cl)c(COC)n1Cc1ccc(C(=O)N2CCC[C@H]2C(=O)O)cc1` was 6.4 µM.
Same read-out and setting: in the case of `CCCCc1nc(CO)c(Cl)n1Cc1ccc(C(=O)O)cc1` it was 100 µM.
Take `CCCCc1nc(Cl)c(CC(=O)OC)n1Cc1ccc(NC(=O)c2cc(C)ccc2NS(=O)(=O)C(F)(F)F)cc1`: in series [1], the IC50 came to 0.81 µM. The pKa (in general, the pH at which an ionisable group is half protonated) in series [2] worked out at 4.5.
On to `CCCCc1nc(Cl)c(CC(=O)OC)n1Cc1ccc(N(Cc2ccccc2)C(=O)c2ccccc2NS(=O)(=O)C(F)(F)F)cc1`, for which the IC50 in series [1] came out at 2.7 µM. Also, the pKa in series [2] was found to be 4.5.
The compound `CCCCc1nc(Cl)c(CC(=O)OC)n1Cc1ccc(NC(=O)/C=C\C(=O)O)cc1` had a half-inhibitory concentration (IC50) in series [1] of 11 µM.
With `CCCCc1nc(Cl)c(CC(=O)OC)n1Cc1ccc(NS(=O)(=O)C(F)(F)F)cc1`, the half-inhibitory concentration (IC50) in series [1] came out at 2.1 µM. For the same compound, in series [2], the pKa turned out to be 4.5.
In the case of `CCCCc1nc(Cl)c(CC(=O)OC)n1Cc1ccc(NC(=O)c2cccc(NS(=O)(=O)C(F)(F)F)c2)cc1`, the IC50 in series [1] amounted to 1.3 µM.
Same read-out and setting: in the case of `CCCCc1nc(Cl)c(CC(=O)OC)n1Cc1ccc(N)cc1` it was 100 µM.
Turning to `CCCCc1nc(Cl)c(CC(=O)OC)n1Cc1ccc(NC(=O)c2cc([N+](=O)[O-])cc([N+](=O)[O-])c2O)cc1`, the 50% inhibitory concentration (IC50) in series [1] was greater than 30 µM. Moreover, the pKa in series [2] was determined as 4.3.
Compound `CCCCc1nc(Cl)c(CO)n1Cc1ccc(C=O)cc1` registered an IC50 in series [1] of 28 µM.
Regarding `CCCCc1nc(Cl)c(CC(=O)OC)n1Cc1ccc(NC(=O)c2cc(Br)ccc2NS(=O)(=O)C(F)(F)F)cc1`, the 50% inhibitory concentration (IC50) in series [1] stood at 40 µM. Also, in series [2], the pKa is 4.5.
For `CCCCc1nc(Cl)c(CC(=O)OC)n1Cc1ccc(NC(=O)C2CCCCC2NS(=O)(=O)C(F)(F)F)cc1` (stereo in doubt; 51), in that order: 4.5 µM and 7.6.
For `CCCCc1nc(Cl)c(CC(=O)OC)n1Cc1ccc(NC(=O)c2cc(I)ccc2NS(=O)(=O)C(F)(F)F)cc1`, in that order: 3.4 µM and 4.5.
On to `CCCCCCCc1nccn1Cc1ccc(NC(=O)c2ccccc2C(=O)O)cc1`, for which the IC50 in series [1] worked out at 1.1 µM.
Still for that read-out and setting: in the case of `CCCCc1nc(Cl)c(CC(=O)OC)n1Cc1ccc(NC(=O)c2cc(C)ccc2C(=O)O)cc1` it was 0.38 µM.
On the same count and under the same terms, the value for `CCCCc1nc(CC(=O)O)c(Cl)n1Cc1ccc(C(=O)O)cc1` was 19 µM.
`CCCCc1nc(Cl)c(CC(=O)OC)n1Cc1ccc(NC(=O)c2ccccc2NS(=O)(=O)C(F)(F)F)cc1` came in with an IC50 in series [1] of 0.5 µM. This compound displayed a pKa in series [2] of 4.5.
`CCCCc1nc(Cl)c(CC(=O)OC)n1Cc1ccc(N2C(=O)C(c3ccccc3)=C(c3ccccc3)C2=O)cc1` gave an IC50 in series [1] greater than 10 µM.
As for `CCCCc1nc(Cl)c(Cc2nnn[nH]2)n1Cc1ccc(-c2nnn[nH]2)cc1`, the IC50 in series [1] came out at 1.2 µM. For the same compound, the pKa in series [2] amounted to 4.
Compound `CCCCc1nc(CC(=O)OC)c(Cl)n1Cc1ccc(NC(=O)c2ccccc2C(=O)O)cc1` yielded an IC50 in series [1] of 0.42 µM.
`CCCCc1nc(Cl)c(CC(=O)OC)n1Cc1ccc(NC(=O)C(F)(F)F)cc1` had a half-inhibitory concentration (IC50) in series [1] of 27 µM. In addition, in series [2], the pKa is 9.5.
For `CCCCc1nc(Cl)c(CC(=O)OC)n1Cc1ccc(NC(=O)c2cccc(C)c2NS(=O)(=O)C(F)(F)F)cc1`, in that order: 0.19 µM and 4.5.
In series [1], `CCCCc1nc(Cl)c(COC)n1Cc1ccc(C(=O)N2CCC[C@@H]2C(=O)O)cc1` gave an IC50 of 120 µM.
In turn, `CCCCc1nc(Cl)c(COC)n1Cc1ccc(C(=O)Nc2ccccc2-c2nn[nH]n2)cc1` returned an IC50 in series [1] of 0.57 µM.
As to `CCCCc1nc(Cl)c(CC(=O)O)n1Cc1cccc(C(=O)O)c1`, the IC50 in series [1] was determined as 100 µM.
Same read-out and setting: the value for `CCCCc1nc(Cl)c(COC)n1Cc1ccc(C(=O)N[C@H](Cc2ccccc2)C(=O)O)cc1` was 6.1 µM; that for `CCCCc1nc(Cl)c(CO)n1Cc1ccc(/C=N/O)cc1` was greater than 100 µM.
With `CCCCc1nc(Cl)c(COC)n1Cc1ccc(N(C)C(=O)c2c(Cl)ccc(Cl)c2C(=O)O)cc1`, the IC50 in series [1] amounted to 5.7 µM. This lies in the single-digit micromolar range.
As to `CCCCc1nc(Cl)c(CC(=O)OC)n1Cc1ccc(NC(=O)c2ccccc2NS(C)(=O)=O)cc1`, the IC50 in series [1] came out at 2.3 µM. Besides, in series [2], the pKa came out at 8.9.
`CCCCc1nc(Cl)c(CC(=O)OC)n1Cc1ccc([N+](=O)[O-])cc1` returned an IC50 in series [1] of 100 µM.
In series [1], `CCCCc1nc(Cl)c(COC)n1Cc1ccc(NC(=O)C(CC(=O)O)c2ccccc2)cc1` (stereo unspecified) registered an IC50 of 7.5 µM.
Compound `CCCCc1nc(Cl)c(Cc2nnn[nH]2)n1Cc1cccc(-c2nnn[nH]2)c1` displayed an IC50 in series [1] of 3.8 µM.
`O=C(O)c1ccccc1C(=O)Nc1ccc(Cn2c(CCCc3ccccc3)nc(Cl)c2CO)cc1` registered an IC50 in series [1] of 80 µM. This IC50 lies about 21-fold higher than the previous one.
Same read-out and setting: in the case of `CCCCc1nc(Cl)c(CC(=O)OC)n1Cc1ccc(NC(=O)c2cccc([N+](=O)[O-])c2C(=O)O)cc1` it was 0.4 µM; in that of `CCCCc1nc(Cl)c(CC(=O)OC)n1Cc1ccc(NC(=O)c2ccccc2-c2ccccc2C(=O)O)cc1`, 0.19 µM; in that of `CCCCc1nc(Cl)c(COC)n1Cc1ccc(NC(=O)CC(C(=O)O)c2ccccc2)cc1` (stereo unspecified), 2.8 µM.
Compound `CCCCc1nc(Cl)c(CC(=O)O)n1Cc1ccc(CC(=O)O)cc1` displayed a half-maximal inhibitory concentration (IC50) in series [1] of 13 µM. This IC50 is about 4.6-fold higher than that of the compound before.
The same measure, in the same setting: the value for `CCCCc1nc(Cl)c(CO)n1Cc1ccc(OC)cc1` was 100 µM; that for `CCCCc1nc(Cl)c(CC(=O)OC)n1Cc1ccc(NC(=O)c2cc3ccccc3cc2C(=O)O)cc1` was 5.8 µM; that for `CCCCc1nc(Cl)c(COC)n1Cc1ccc(C(=O)Nc2cccc(C)c2C(=O)O)cc1` was 0.5 µM.
Still for that read-out and setting: in the case of `CCCCc1nc(Cl)c(CC(=O)OC)n1Cc1ccc(NC(=O)c2ccc([N+](=O)[O-])cc2C(=O)O)cc1` it was 6.9 µM; in that of `CCCCc1nc(Cl)c(COC)n1Cc1ccc(C(=O)N[C@@H](Cc2ccccc2)C(=O)O)cc1`, 22 µM; in that of `CCCCc1nc(Cl)c(COC)n1Cc1ccc(C(=O)Nc2ccccc2C(=O)O)cc1`, 8 µM.
`CCCCc1nc(Cl)c(CC(=O)OC)n1Cc1ccccc1NC(=O)c1ccccc1NS(=O)(=O)C(F)(F)F` registered an IC50 in series [1] greater than 100 µM.
The same measure, in the same setting: the value for `CCCCc1nc(Cl)c(CC(=O)OC)n1Cc1ccc(NC(=O)c2c(C)cccc2C(=O)O)cc1` was 0.032 µM; that for `CCCCc1nc(Cl)c(COC(C)=O)n1Cc1ccc(C(=O)O)cc1` was 5.3 µM; that for `CCCCc1nc(Cl)c(CC(=O)O)n1Cc1ccccc1[N+](=O)[O-]` was 15 µM.
The same measure, in the same setting: the value for `CCCCc1nc(Cl)c(CC(=O)OC)n1Cc1ccc(NCc2ccccc2)cc1` was 40 µM; that for `CCCCc1nc(Cl)c(CC(=O)OC)n1Cc1ccc(NC(=O)c2c(OC)cccc2C(=O)O)cc1` was 0.08 µM; that for `CCCCc1nc(Cl)c(CC(=O)OC)n1Cc1ccc(N2C(=O)c3ccccc3C2=O)cc1` was 3.1 µM.
Consider `CCCCc1nc(Cl)c(CC(=O)OC)n1Cc1ccccc1NC(=O)c1ccccc1C(=O)O`, for which the IC50 in series [1] is 100 µM. Compared with the last compound, the IC50 is about 32-fold higher.
